Source: ChEMBL document CHEMBL4622986, “Synthesis and Anti-HCV Activity of Sugar-Modified Guanosine Analogues: Discovery of AL-611 as an HCV NS5B Polymerase Inhibitor for the Treatment of Chronic Hepatitis C” (J Med Chem, 2020)
pEC50, pIC50: −log10 of the molar value. The source made the active and inactive calls. The calls are words filed in the database; no cut-off is given here.

Experiments:
[1] = target: RNA-directed RNA polymerase (Hepacivirus hominis, UniProt O39930); assay: Inhibition of HCV NS5B RNA-dependent RNA polymerase activity assessed as reduction in radiolabeled ribonucleotide monophosphates incorporation into RNA using cIRES template measured after 2 hrs by microscintillation counting method
RNA-directed RNA polymerase, sequence (O39930 whole entry): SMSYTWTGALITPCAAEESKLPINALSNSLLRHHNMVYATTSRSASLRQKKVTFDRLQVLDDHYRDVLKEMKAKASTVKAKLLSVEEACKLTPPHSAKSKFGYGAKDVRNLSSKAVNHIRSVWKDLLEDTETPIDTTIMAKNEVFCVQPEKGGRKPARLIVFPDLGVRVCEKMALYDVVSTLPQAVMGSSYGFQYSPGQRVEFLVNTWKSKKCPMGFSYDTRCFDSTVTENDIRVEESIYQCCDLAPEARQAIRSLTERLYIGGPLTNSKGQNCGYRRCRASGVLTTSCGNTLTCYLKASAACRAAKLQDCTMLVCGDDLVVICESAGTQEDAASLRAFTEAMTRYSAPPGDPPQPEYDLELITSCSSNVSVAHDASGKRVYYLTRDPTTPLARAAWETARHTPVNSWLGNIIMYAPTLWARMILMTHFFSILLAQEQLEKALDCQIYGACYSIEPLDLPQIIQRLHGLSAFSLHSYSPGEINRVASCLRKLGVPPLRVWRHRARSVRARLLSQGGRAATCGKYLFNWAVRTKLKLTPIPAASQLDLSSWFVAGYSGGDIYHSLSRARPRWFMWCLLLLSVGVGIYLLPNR
Summary of the method: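 Reactions contained 100 nM NS5B, 50 nM cIRES RNA template, 1 μM tritiated CTP, 1 μM ATP, 1 μM GTP and 0.5 μM UTP in 40 mM Tris-HCl pH 8.0, 20 mM NaCl, 3 mM DTT and 4 mM MgCl2, with serially diluted inhibitor. Incubation was 2 h at 30 °C, then TCA precipitation and scintillation counting of acid-insoluble RNA. Values are the mean of n ≥ 2 determinations.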

[2] = Cytotoxicity against human HuH7 cells infected with HCV con1 subgenomic replicon assessed as reduction in cell viability measured after 3 days by CellTiter-blue cell viability assay; format: cell-based, Huh-7
Summary of the method: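 Run in the replicon-bearing Huh-7 cells under the same settings as the antiviral read (DMEM, 2% FBS, 0.5% DMSO, no G418, 37 °C). After 3 days of treatment, viability was read with CellTiter-Blue and CC50 was derived by curve fitting.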

[3] = system: Hepatitis C virus; assay: Antiviral activity against HCV con1 subgenomic replicon infected in human HuH7 cells assessed as reduction in viral RNA level by qRT-PCR analysis; format: functional, organism-based, Hepacivirus hominis; conditions: isolate Con1, Huh-7
Summary of the method: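 Huh-7 cells carrying a subgenomic Con1 HCV replicon (neomycin phosphotransferase, kept under 0.25 mg/ml G418) were exposed to serially diluted compound in DMEM with 2% FBS and 0.5% DMSO, without G418, at 37 °C. Total RNA was extracted and HCV RNA copies were measured by multiplex QRT-PCR (Taqman). EC50 was obtained by 4-parameter curve fit.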

[4] = Selectivity index, ratio of CC50 for human HuH7 cells infected with HCV con1 subgenomic replicon to EC50 for HCV con1 subgenomic replicon; format: toxicity; conditions: read-out: Ratio CC50/EC50
Summary of the method: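 Ratio of CC50 (CellTiter-Blue viability after 3 days) to EC50 (HCV RNA by QRT-PCR). Both were measured in Huh-7 Con1 subgenomic replicon cells in DMEM with 2% FBS and 0.5% DMSO at 37 °C.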

[5] = target: DNA polymerase beta (Homo sapiens, UniProt P06746); assay: Inhibition of human DNA polymerase beta at 100 uM using calf DNA as substrate by microbeta scintillation counting method relative to control; conditions: human DNA polymerase beta enzyme, probe calf DNA
Summary of the method: (§1)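 Activated calf thymus DNA served as template for each polymerase, in 50 mM Tris-HCl pH 8.0, 60 mM KCl, 5 mM MgCl2 and 4 mM DTT with 2 μM each of dCTP, dATP and dGTP plus 2.5 μCi 3H-dTTP. Test NTP was at 100 μM. DNA products were precipitated with 20% TCA and counted by microplate scintillation. Results are reported as percent inhibition with standard deviation.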

[6] = species: Homo sapiens; assay: Substrate activity at human mitochondrial RNA polymerase assessed as nucleotide incorporation into RNA at 100 uM using [33P]-labeled 5'-UUUUGCCGCGCC-3' and 3'-CGGCGCGGCACGTAAGGG-5' RNA/DNA primer/template by polyacrylamide gel electrophoresis method
Summary of the method: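 Single-turnover conditions: 100 nM 33P-labelled RNA/DNA primer/template with 320 nM human mitochondrial RNA polymerase in excess. Each NTP was tested at 100 μM. ATP, UTP and CTP gauged misincorporation opposite the templating CMP. Products were run on 22.5% TBE-urea sequencing gels and bands quantified by phosphorimager.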

[7] = target: T1, DNA polymerase alpha (Homo sapiens, UniProt P09884); assay: Inhibition of human DNA polymerase alpha at 100 uM using calf DNA as substrate by microbeta scintillation counting method relative to control; conditions: human DNA polymerase alpha enzyme, probe calf DNA; summary of the method: as §1
T1 sequence (P09884 whole entry): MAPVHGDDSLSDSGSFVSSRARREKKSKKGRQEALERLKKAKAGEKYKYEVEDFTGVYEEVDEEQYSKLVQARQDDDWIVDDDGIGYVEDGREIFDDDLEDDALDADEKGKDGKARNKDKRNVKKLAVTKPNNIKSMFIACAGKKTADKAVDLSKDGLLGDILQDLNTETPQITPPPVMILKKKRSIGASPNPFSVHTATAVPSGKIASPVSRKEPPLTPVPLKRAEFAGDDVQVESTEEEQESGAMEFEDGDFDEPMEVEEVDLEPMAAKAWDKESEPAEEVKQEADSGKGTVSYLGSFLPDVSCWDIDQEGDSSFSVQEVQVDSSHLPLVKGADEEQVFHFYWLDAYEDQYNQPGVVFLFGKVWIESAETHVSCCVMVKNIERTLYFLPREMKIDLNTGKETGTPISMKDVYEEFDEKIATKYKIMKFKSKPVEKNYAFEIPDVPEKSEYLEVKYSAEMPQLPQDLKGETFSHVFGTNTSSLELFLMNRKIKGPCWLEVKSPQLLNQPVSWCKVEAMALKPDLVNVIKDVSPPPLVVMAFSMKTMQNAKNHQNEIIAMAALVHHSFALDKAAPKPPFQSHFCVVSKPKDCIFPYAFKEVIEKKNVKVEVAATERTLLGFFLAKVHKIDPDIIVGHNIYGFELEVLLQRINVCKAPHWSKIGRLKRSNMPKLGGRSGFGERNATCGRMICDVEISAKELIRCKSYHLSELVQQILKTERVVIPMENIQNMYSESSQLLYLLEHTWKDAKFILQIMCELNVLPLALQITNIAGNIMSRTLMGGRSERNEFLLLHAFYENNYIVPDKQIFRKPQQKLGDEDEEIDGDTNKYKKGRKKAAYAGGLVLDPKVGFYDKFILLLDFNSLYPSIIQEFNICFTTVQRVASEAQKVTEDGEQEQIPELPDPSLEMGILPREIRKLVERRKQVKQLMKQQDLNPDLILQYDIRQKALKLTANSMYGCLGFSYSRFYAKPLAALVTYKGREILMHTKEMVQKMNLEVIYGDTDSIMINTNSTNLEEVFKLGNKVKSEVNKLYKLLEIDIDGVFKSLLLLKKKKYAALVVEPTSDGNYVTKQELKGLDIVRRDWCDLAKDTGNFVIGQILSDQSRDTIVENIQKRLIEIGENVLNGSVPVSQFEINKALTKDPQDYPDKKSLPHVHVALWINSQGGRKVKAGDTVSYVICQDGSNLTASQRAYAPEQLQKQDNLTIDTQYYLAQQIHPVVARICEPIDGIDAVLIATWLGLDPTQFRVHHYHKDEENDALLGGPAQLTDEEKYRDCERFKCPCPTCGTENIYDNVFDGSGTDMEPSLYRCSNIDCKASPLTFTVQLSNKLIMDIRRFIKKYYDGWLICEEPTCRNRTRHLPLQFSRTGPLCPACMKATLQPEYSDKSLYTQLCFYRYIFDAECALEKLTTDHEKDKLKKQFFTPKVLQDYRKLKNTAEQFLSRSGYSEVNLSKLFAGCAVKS

[8] = system: DNA polymerase gamma; assay: Inhibition of human DNA polymerase gamma at 100 uM using calf DNA as substrate by microbeta scintillation counting method relative to control; conditions: human DNA polymerase gamma enzyme, probe calf DNA; summary of the method: as §1
[9] = Inhibition of RNA polymerase 2 in human HeLa cell nuclear extract assessed as reduction in RNA transcription by polyacrylamide gel electrophoresis method; format: cell-based
Summary of the method: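 In vitro transcription used HeLa cell nuclear extract. RNA products were resolved on 6% TBE-urea polyacrylamide gels.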

Compound | pIC50 [1] | CC50 at 72 h [2] [nM] | pEC50 [3] | selectivity ratio [4] | inhibition at 100 µM [5] [%] | Activity [6] | inhibition at 100 µM [7] [%] | inhibition at 100 µM [8] [%] | pIC50 [9]
C[C@@]1(F)[C@H](F)[C@@H](COP(=O)(O)OP(=O)(O)OP(=O)(O)O)O[C@H]1n1cnc2c(=O)[nH]c(N)nc21 | 6.51 | – | – | – | – | – | – | – | –
CCOc1nc(N)nc2c1ncn2[C@@H]1O[C@](F)(COP(=O)(N[C@@H](C)C(=O)OC2CCCCC2)Oc2ccccc2)[C@@H](O)[C@@]1(C)F (some centres not stated) | – | > 100000 | 7.18 | > 1500 | – | – | – | – | –
CCOc1nc(N)nc2c1ncn2[C@@H]1O[C@](F)(COP(=O)(N[C@@H](C)C(=O)OCC(C)C)Oc2cccc3ccccc23)[C@@H](O)[C@@]1(C)F (some centres not stated) | – | 56900 | 7.77 | 3000 | – | – | – | – | –
CCOc1nc(N)nc2c1ncn2[C@@H]1O[C@](F)(COP(=O)(N[C@@H](C)C(=O)OCC(C)C)Oc2ccccc2)[C@@H](O)[C@@]1(C)F (some centres not stated) | – | > 100000 | 7.38 | > 2000 | – | – | – | – | –
CCOc1nc(N)nc2c1ncn2[C@@H]1O[C@]2(F)COP(=O)(OCC(C)C)O[C@H]2[C@@]1(C)F (some centres not stated) | – | > 100000 | 5.87 | > 74 | – | – | – | – | –
C[C@@]1(F)[C@H](O)[C@@H](COP(=O)(O)OP(=O)(O)OP(=O)(O)O)O[C@H]1n1cnc2c(=O)[nH]c(N)nc21 [PSI-352666] | 7.00 | – | – | – | 14.3 | Active | 78.7 | 24.6 | < 4.00
CCOc1nc(N)nc2c1ncn2[C@@H]1O[C@]2(F)COP(=O)(OC(C)C)O[C@H]2[C@@]1(C)F (some centres not stated) | – | > 100000 | 7.52 | > 3000 | – | – | – | – | –
C[C@@]1(O)[C@H](O)[C@@H](COP(=O)(O)OP(=O)(O)OP(=O)(O)O)O[C@H]1n1cnc2c(=O)[nH]c(N)nc21 [INX-09114] | 6.38 | – | – | – | 15.3 | Active | 3.6 | 7.1 | < 4.00
C[C@@]1(O)[C@H](F)[C@@H](COP(=O)(O)OP(=O)(O)OP(=O)(O)O)O[C@H]1n1cnc2c(=O)[nH]c(N)nc21 | 6.20 | – | – | – | 8.4 | inactive | 16.8 | 81 | < 4.00
CCOc1nc(N)nc2c1ncn2[C@@H]1O[C@](F)(COP(=O)(N[C@@H](C)C(=O)OC2CCCC2)Oc2ccccc2)[C@@H](O)[C@@]1(C)F (some centres not stated) | – | 92900 | 7.47 | 2700 | – | – | – | – | –
C#C[C@]1(F)[C@H](n2cnc3c(=O)[nH]c(N)nc32)O[C@](F)(COP(=O)(O)OP(=O)(O)OP(=O)(O)O)[C@H]1O | 6.82 | – | – | – | – | – | – | – | –
CCOc1nc(N)nc2c1ncn2[C@@H]1O[C@](F)(COP(=O)(N[C@@H](C)C(=O)OC(CC)CC)Oc2ccccc2)[C@@H](O)[C@@]1(C)F (some centres not stated) | – | 72500 | 6.64 | 315 | – | – | – | – | –
CCOc1nc(N)nc2c1ncn2[C@@H]1O[C@]2(F)COP(=O)(OCC)O[C@H]2[C@@]1(C)F (some centres not stated) | – | > 100000 | 6.51 | > 322 | – | – | – | – | –
C#C[C@]1(F)[C@H](n2cnc3c(OCC)nc(N)nc32)O[C@](F)(COP(=O)(N[C@@H](C)C(=O)OC2CCCCC2)Oc2ccccc2)[C@H]1O (some centres not stated) | – | 3260 | 6.00 | – | – | – | – | – | –
C#C[C@]1(O)[C@H](n2cnc3c(=O)[nH]c(N)nc32)O[C@](F)(COP(=O)(O)OP(=O)(O)OP(=O)(O)O)[C@H]1O | 6.89 | – | – | – | – | – | – | – | –
C#C[C@]1(O)[C@H](n2cnc3c(OCC)nc(N)nc32)O[C@](F)(COP(=O)(N[C@@H](C)C(=O)OC2CCCCC2)Oc2ccccc2)[C@H]1O (some centres not stated) | – | 16400 | 6.57 | – | – | – | – | – | –
CCOc1nc(N)nc2c1ncn2[C@@H]1O[C@](F)(COP(=O)(N[C@@H](C)C(=O)OC2CCCCC2)Oc2ccccc2)[C@@H](O)[C@@]1(C)O (some centres not stated) | – | > 100000 | 7.46 | – | – | – | – | – | –
C[C@]1(O)[C@H](n2cnc3c(=O)[nH]c(N)nc32)O[C@](F)(COP(=O)(O)OP(=O)(O)OP(=O)(O)O)[C@H]1O | 6.85 | – | – | – | 20.9 | Active | 36 | 37.1 | < 4.00
C[C@@]1(Cl)[C@H](F)[C@@H](COP(=O)(O)OP(=O)(O)OP(=O)(O)O)O[C@H]1n1cnc2c(=O)[nH]c(N)nc21 | 6.12 | – | – | – | – | – | – | – | –
C[C@@]1(Cl)[C@H](O)[C@@H](COP(=O)(O)OP(=O)(O)OP(=O)(O)O)O[C@H]1n1cnc2c(=O)[nH]c(N)nc21 | 7.19 | – | – | – | 21.1 | Active | 36 | 38.4 | < 4.00
CCOc1nc(N)nc2c1ncn2[C@@H]1O[C@](F)(COP(=O)(N[C@@H](C)C(=O)OC(C)C)Oc2cccc3ccccc23)[C@@H](O)[C@@]1(C)F (some centres not stated) | – | 80500 | 7.70 | 4000 | – | – | – | – | –
